Rin1 Abl inh = inhibitors of Rin1-Abl protein binding, primary screen, biochemical, TR-FRET; Tyrosine-protein kinase ABL1 (Homo sapiens) + Ras and Rab interactor 1 (Homo sapiens), …; inhibition, % at 7.35 µM; 360,000 tested, 0.4% active; AID 588664, 2011; in the data active = inhibition above about 5%, passing the limit was not always enough
Rev-erbA mod = modulators of Rev-erb alpha DNA binding, primary screen, biochemical, FITC-DNA, fluorescence polarization, uHTS. Nuclear receptor subfamily 1 group D member 1 (Homo sapiens), P20393. activity, % at 10 µM. AID 1259318, 2017. 370,000 tested, 0.79% active. Rev-erbα–FITC-DNA binding, 90 min;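 active = activity above about 14%, limit read from the data; passing the limit was not always enough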;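 note: 0% = DMSO wells with 35 nM protein and 100% = DMSO wells with 750 nM protein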
Target sequence (P20393 whole entry, looked up): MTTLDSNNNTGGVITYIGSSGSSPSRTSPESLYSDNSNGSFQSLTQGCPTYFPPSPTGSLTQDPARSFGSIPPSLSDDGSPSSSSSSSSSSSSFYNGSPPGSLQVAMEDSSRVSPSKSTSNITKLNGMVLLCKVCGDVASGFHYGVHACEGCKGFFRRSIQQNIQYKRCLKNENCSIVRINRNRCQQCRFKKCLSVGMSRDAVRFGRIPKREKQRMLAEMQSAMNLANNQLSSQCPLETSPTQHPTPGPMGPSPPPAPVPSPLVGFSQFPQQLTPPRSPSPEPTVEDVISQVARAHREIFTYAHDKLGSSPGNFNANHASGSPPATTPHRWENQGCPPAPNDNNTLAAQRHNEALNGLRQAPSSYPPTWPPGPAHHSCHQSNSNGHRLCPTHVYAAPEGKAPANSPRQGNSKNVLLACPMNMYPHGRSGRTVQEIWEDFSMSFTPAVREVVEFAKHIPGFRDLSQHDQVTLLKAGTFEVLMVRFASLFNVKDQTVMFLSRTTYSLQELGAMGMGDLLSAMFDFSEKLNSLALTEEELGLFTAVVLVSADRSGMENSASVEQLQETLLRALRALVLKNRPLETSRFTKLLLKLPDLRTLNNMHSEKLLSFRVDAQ
Tb MetRS inh = T. brucei MetRS inhibitors, primary screen, biochemical, luminescence; methionyl-tRNA synthetase (Trypanosoma brucei brucei); purified T. brucei MetRS, ATP depletion, Kinase-Glo luminescence; 360,000 tested, 0.4% active; inhibition, % at 11.9 µM;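 active = inhibition above a per-plate cutoff of the control wells' mean inhibition plus 3 SD, cut at about 5.5% in these data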;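 note: 0% = DMSO wells median and 100% = median of wells with control inhibitor compound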
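Test system – parasite MetRS enzyme · Reagent – substrates ATP, L-methionine and bulk Escherichia coli tRNA · Doses – 11.9 µM compound single dose, 0.9% DMSO · Times – 15 min enzyme-compound preincubation, 2 h reaction, 10 min detection, 25 °C · Signal – Kinase-Glo luminescence, ATP depletion format · Controls – DMSO-only wells as low control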
PG9 binder = binders of HIV-1 gp120 antibody PG9, primary screen, biochemical, TR-FRET. HIV-1 gp120 / PG9 antibody interaction. TR-FRET gp120-PG9 antibody binding. inhibition, % at 6.7 µM. 360,000 tested, 0.43% active. AID 624416, 2012; in the data active = inhibition above about 8.5%
Rev-erbA confirm = modulators of Rev-erb alpha DNA binding, confirmation, biochemical, FITC-DNA, fluorescence polarization, single point. shares compounds with Rev-erbA mod. activation, % at 25 µM. 90 min. 3,000 tested, 61% active. AID 1259319, 2017;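 active = activation at or above a set limit, or at least 3 SD above the negative control mean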;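 note: 0% = 35 nM protein with DMSO and 100% = 750 nM protein high control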
RORg DNA counter = modulation of RORgamma DNA binding, dose response, counter-screen for Rev-erb alpha modulator project, biochemical, fluorescence polarization, FITC-DNA; IC50, µM; AID 1259320, 2017; purified RORgamma protein-FITC-DNA binding; shares compounds with Rev-erbA mod; 910 tested, 8% active;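 active = Compounds whose fitted half-maximal concentration for disrupting protein-DNA binding is below 10 micromolar; the record names Rev-erb in its text, so the target is in doubt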
The depositor's hits bear a star; · = not tested or not shown. The list is not random: actives were taken first. Their share in the collection is about 1.8%.

SMILES | Rin1 Abl inh | Rev-erbA mod | Tb MetRS inh | PG9 binder | Rev-erbA confirm | others
CC(C)Nc1ncnc2ccc(Br)cc12 | -9 | -4 | 0 | -1 | ·
CC1CCN(c2nc(-c3ccccc3O)nc3ccccc23)CC1 | 0 | 2 | 0 | 3 | ·
O=C1c2cccc3cccc(c23)C(=O)N1OS(=O)(=O)c1ccc(Cl)cc1 | 1 | 22* | 0 | -1 | 13
NC(=O)c1cccc(-c2ccnc3c2CC(C(=O)NCc2ccco2)O3)c1 (configuration not stated) | 1 | -3 | 0 | -1 | ·
Cc1nonc1NC(=O)CSc1nc(C23CC4CC(CC(C4)C2)C3)nc2ccccc12 | 1 | 30* | -1 | 0 | 22*
O=C(COc1ccc(Cl)cc1Cl)Nc1cccc(-c2ccc(N3CCOCC3)nn2)c1 | 2 | 22* | 0 | 2 | 14*
CCOC(=O)c1cc(-c2cc(OC)c(OC)c(OC)c2)nc2c1c(=O)[nH]c(=O)n2Cc1ccccc1 | 1 | 23* | 0 | 0 | 9
Cc1cc2nc3c(=O)n(CCc4ccccc4)c(=O)[nH]c3nc2cc1N | -14 | 38* | 0 | -6 | 34* | RORg DNA counter=2.1*
COc1cc(-c2nn3c(Cc4ccccc4)nnc3s2)cc(OC)c1OC | 0 | 3 | 1 | -2 | ·
COc1ccc(-c2ccc(C3C(C#N)=C(N)Oc4n[nH]c(C)c43)o2)cc1 (configuration not stated) | -5 | 22* | 0 | -1 | 19*
Cc1cc(C)cc(OCC(=O)NNC(=S)NC(=O)C2CC2)c1 | 3 | 33* | 0 | 0 | -2
CC[C@@H](C(=O)[C@@H](C)[C@@H](O)[C@H](C)[C@@H]1O[C@@H]([C@@H](CC)C(=O)O)CC[C@@H]1C)[C@H]1OC2(C=C[C@@H](O)[C@]3(CC[C@@](C)([C@H]4CC[C@](O)(CC)[C@H](C)O4)O3)O2)[C@H](C)C[C@@H]1C (some centres not stated) | · | 3 | · | · | ·
CCOC(=O)c1sc2nc(C)nc(Nc3ccc(OC)cc3)c2c1C | 3 | 31* | 1 | 2 | 13
C[C@H]1OC(n2cc(F)c(=O)[nH]c2=O)[C@H](O)[C@@H]1O (some centres not stated) | · | -3 | · | · | ·
COc1cccc(OC)c1C(=O)NC(=S)Nc1cc(-c2nc3ccccc3[nH]2)ccc1Cl | -2 | 26* | 0 | 7 | 24*
O=C(O)CSc1ccc2ccccc2n1 | -24 | 0 | -1 | 4 | ·
COc1cc(C=Nn2c(-c3cc(C)[nH]n3)n[nH]c2=S)cc(Br)c1O | · | 2 | · | · | ·
COC(=O)c1ccc(C(=O)OC)c(NC2=NS(=O)(=O)c3ccccc32)c1 | -2 | 21* | -1 | 2 | -5
CC(=O)c1cnc2cc(-c3cccc(Br)c3)nn2c1C | 2 | 24* | 0 | -1 | 6
Cn1c(SCC(=O)NCc2ccc(F)cc2)ncc(C(=O)Nc2ccccc2)c1=O | -1 | 13 | 0 | 9 | ·
CCCCN1CC(COCc2ccccc2)Oc2cccc(Sc3ccc(OC)c(OC)c3)c2S1(=O)=O (configuration not stated) | · | 0 | · | -1 | ·
Cc1cc(C)c(C#N)c(SCC(=O)c2cccs2)n1 | -5 | 7 | 0 | 4 | ·
COc1ccc2c(c1)cc(C(=O)N[C@@H](Cc1ccccc1)C(=O)N[C@@H](C)C(=O)O)n2C | 0 | 28* | -1 | -1 | -6
CC1CCN(S(=O)(=O)c2nnc(NC(=O)COc3ccccc3)s2)CC1 | 2 | -3 | -1 | -1 | ·
CCc1nnc(NC(=O)CSc2nc3cc(OC)ccc3cc2C)s1 | -1 | 165* | 0 | 0 | 12
SMILES | Rin1 Abl inh | Rev-erbA mod | Tb MetRS inh | PG9 binder | Rev-erbA confirm | others
COc1ccc(N2CCN(c3ccc(NC(=O)C4CCCCC4)cc3C#N)CC2)cc1 | -2 | 30* | -1 | 5 | 11
O=C1/C(=C/c2ccc(O)c([N+](=O)[O-])c2)SC(=S)N1Cc1ccccc1 | 2 | 30* | 0 | -3 | 11
O=c1c(Cl)c(Nc2cccc(Cl)c2)cnn1-c1nc2ccccc2s1 | -4 | 19* | 0 | -2 | 10
C[C@H]1CC2C([C@@H](O)C[C@@]3(C)C2CC[C@]3(O)C(=O)COC(=O)CCC(=O)O)[C@@]2(C)C=CC(=O)C=C12 (some centres not stated) | · | -1 | · | · | ·
CC1CCCCC1NC(=O)COC(=O)c1ccc2ccccc2n1 (configuration not stated) | 0 | 2 | 0 | 0 | ·
COC(=O)c1ccc(Cn2ccc3ccc(-c4ccc5ccn(C(=O)c6ccc(C)cc6)c5c4)cc32)cc1 | · | 50* | · | · | 62* | RORg DNA counter=1.4*
Nc1ncc2c(n1)-c1cc(Cl)ccc1SC2 | 4 | 34* | -2 | 2 | -2
O=C1NC(=S)S/C1=C\c1ccc(SCc2ccccc2)o1 | 4 | -15 | 0 | 0 | ·
O=C(Nc1cccc(-c2nc3ccccc3s2)c1)c1ccc2c(c1)OCO2 | 0 | 45* | 0 | -1 | 12
CC(NC(=O)c1ccc(Br)o1)C1CC2CCC1C2 (configuration not stated) | -3 | 0 | 0 | 1 | ·
CCOC(=O)CNC(=O)c1cc(-c2ccccn2)nc2c(C)c(Cl)ccc12 | -4 | 19* | 0 | 3 | 22*
O=S(=O)(c1ccccc1)c1cnn2c(C(F)(F)F)cc(-c3ccc(F)cc3)nc12 | -1 | 24* | -1 | -1 | -7
CC(C)CCn1c(SCC(=O)NC2CCS(=O)(=O)C2)nc2cc(Cl)ccc2c1=O (configuration not stated) | 6 | 21* | 0 | 5 | 21*
COc1ccc(C(CNC(=O)Nc2ccccc2)N2CCN(C)CC2)cc1 (configuration not stated) | 4 | -5 | 0 | -2 | ·
COc1ccc(S(=O)(=O)N2CCCCCC2)cc1NS(=O)(=O)c1cc(C(=O)O)cc(C)c1C | 1 | 4 | 0 | 2 | ·
O=C(NCc1ccc(F)cc1)c1cc(-c2ccccn2)nc2ccc(S(=O)(=O)N3CCOCC3)cc12 | -4 | 18* | 0 | 0 | 19*
CCOC(=O)Cc1nc(N2CCN(CCO)CC2)c2c(C)c(C(=O)OCC)sc2n1 | · | 2 | · | · | ·
Cc1ccc(C(C)NC(=O)Cc2cccs2)c(C)c1 (configuration not stated) | -1 | -1 | -1 | 1 | ·
